Laboratory results: ChEMBL document CHEMBL4411301, “Design, Biological Evaluation, and Molecular Modeling of Tetrahydroisoquinoline Derivatives: Discovery of A Potent P-Glycoprotein Ligand Overcoming Multidrug Resistance in Cancer Stem Cells” (J Med Chem, 2019)
Calls of active or inactive are those of the source. The rule behind the calls is not given here.

Legend:
[1] = target: T1, Broad substrate specificity ATP-binding cassette transporter ABCG2 (Homo sapiens, UniProt Q9UNQ0); experiment: Inhibition of BCRP (unknown origin) expressed in MDCK cells assessed as reduction in Hoechst 33342 efflux preincubated for 30 mins followed by Hoechst 3334 addition measured after 30 mins by fluorescence assay; type: cell-based
T1 sequence (Q9UNQ0 whole entry): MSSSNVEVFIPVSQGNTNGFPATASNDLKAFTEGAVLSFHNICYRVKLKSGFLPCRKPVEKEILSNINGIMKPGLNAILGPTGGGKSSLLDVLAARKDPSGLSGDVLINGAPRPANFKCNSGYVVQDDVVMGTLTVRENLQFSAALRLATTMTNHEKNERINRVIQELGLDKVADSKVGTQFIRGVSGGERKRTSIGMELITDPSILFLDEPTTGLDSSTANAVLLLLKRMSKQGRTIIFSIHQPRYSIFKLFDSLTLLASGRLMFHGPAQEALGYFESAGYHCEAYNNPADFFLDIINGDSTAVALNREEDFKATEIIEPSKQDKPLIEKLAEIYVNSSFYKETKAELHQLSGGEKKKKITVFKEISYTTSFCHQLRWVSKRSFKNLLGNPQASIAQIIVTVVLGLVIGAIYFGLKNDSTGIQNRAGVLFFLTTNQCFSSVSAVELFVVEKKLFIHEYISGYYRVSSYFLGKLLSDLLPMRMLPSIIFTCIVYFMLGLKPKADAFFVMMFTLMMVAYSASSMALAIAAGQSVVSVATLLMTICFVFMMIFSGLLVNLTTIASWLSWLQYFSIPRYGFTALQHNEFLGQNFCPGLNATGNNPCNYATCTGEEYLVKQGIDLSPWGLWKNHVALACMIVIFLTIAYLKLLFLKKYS
Method in brief: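 MDCK-BCRP monolayers (30,000 cells/well, confluent overnight) preincubated 30 min at 37 °C with compound (0.1–100 µM final). Hoechst 33342 then added (8 µM final) for 30 min. Cells fixed 20 min in 4% PFA, washed with ice-cold PBS and read at ex 340/em 485 nm. EC50 fitted from % fluorescence increase over basal vs log dose. Mean ± SEM, three experiments in triplicate.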

[2] = target: MDR1 (ABCB1, P-glycoprotein) (Homo sapiens, UniProt P08183); experiment: Activity at MDR1 in human Caco2 cells assessed as efflux ratio of apparent permeability from basolateral to apical side over apical to basolateral side; type: cell-based; conditions: Caco-2
Sequence of MDR1 (ABCB1, P-glycoprotein) (P08183 whole entry): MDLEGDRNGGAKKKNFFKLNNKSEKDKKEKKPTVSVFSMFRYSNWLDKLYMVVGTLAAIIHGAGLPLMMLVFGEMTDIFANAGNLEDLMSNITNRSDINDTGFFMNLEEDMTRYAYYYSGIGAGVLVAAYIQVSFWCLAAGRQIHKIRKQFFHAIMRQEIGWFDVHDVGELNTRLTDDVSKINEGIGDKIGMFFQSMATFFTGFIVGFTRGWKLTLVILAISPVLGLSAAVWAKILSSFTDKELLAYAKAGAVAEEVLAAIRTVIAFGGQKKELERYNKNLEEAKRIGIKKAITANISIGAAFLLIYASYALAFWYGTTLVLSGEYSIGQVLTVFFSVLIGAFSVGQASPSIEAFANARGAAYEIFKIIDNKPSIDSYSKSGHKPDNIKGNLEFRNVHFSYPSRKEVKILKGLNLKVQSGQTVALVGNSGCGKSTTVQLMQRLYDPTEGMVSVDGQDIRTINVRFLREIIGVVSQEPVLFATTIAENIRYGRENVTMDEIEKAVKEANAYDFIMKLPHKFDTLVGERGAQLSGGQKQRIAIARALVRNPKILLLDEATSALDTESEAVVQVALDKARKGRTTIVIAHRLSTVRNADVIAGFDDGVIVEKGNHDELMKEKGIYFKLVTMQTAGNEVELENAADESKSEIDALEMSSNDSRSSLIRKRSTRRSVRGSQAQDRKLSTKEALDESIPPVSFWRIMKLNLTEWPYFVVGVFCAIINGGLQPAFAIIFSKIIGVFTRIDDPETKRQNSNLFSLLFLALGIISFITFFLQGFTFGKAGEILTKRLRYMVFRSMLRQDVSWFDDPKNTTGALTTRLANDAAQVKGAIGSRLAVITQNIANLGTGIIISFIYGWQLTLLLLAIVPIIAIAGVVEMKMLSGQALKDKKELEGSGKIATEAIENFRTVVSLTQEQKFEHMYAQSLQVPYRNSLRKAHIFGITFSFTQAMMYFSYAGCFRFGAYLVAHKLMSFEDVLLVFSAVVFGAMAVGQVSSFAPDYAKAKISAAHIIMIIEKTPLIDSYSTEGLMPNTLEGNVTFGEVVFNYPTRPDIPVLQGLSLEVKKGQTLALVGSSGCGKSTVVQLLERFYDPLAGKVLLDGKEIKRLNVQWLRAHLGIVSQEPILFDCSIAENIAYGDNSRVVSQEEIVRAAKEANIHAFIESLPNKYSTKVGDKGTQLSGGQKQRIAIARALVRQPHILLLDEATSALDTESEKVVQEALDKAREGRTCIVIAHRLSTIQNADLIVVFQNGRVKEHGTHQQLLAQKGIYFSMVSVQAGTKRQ
Method in brief: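 Caco-2 cells grown 21 days on filter inserts, then washed with HBSS and equilibrated 30 min at 37 °C. Compound at 100 µM added to the donor side and incubated 120 min at 37 °C. Papp in nm/s calculated as (VA/Area) × ([drug]acceptor/[drug]initial)/time, membrane area 0.11 cm2. BA/AB ratio from two independent experiments.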

[3] = target: T2, ATP-dependent translocase ABCB1 (Homo sapiens, UniProt P08183); experiment: Inhibition of MDR1 (unknown origin) expressed in MDCK cells assessed as increase in calcein-AM accumulation after 30 mins by calcein-AM dye based fluorescence assay; type: cell-based
T2 sequence (P08183 whole entry): as above
Method in brief: (§1)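 MDCK-MDR1 or MDCK-MRP1 cells seeded at 30,000/well and grown to confluence overnight. Compound (0.1–100 µM final, in medium) incubated 30 min at 37 °C, then calcein-AM added (2.5 µM final) for 30 min. Cells washed with ice-cold PBS and read at ex 485/em 535 nm. EC50 fitted from % fluorescence increase over untreated vs log dose. Mean ± SEM, three experiments in triplicate.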

[4] = target: Multidrug resistance-associated protein 1 (Homo sapiens, UniProt P33527); experiment: Inhibition of MRP1 (unknown origin) expressed in MDCK cells assessed as increase in calcein-AM accumulation incubated for 30 mins by calcein-AM dye based fluorescence assay; type: cell-based; method in brief: as §1
Sequence of Multidrug resistance-associated protein 1 (P33527 whole entry): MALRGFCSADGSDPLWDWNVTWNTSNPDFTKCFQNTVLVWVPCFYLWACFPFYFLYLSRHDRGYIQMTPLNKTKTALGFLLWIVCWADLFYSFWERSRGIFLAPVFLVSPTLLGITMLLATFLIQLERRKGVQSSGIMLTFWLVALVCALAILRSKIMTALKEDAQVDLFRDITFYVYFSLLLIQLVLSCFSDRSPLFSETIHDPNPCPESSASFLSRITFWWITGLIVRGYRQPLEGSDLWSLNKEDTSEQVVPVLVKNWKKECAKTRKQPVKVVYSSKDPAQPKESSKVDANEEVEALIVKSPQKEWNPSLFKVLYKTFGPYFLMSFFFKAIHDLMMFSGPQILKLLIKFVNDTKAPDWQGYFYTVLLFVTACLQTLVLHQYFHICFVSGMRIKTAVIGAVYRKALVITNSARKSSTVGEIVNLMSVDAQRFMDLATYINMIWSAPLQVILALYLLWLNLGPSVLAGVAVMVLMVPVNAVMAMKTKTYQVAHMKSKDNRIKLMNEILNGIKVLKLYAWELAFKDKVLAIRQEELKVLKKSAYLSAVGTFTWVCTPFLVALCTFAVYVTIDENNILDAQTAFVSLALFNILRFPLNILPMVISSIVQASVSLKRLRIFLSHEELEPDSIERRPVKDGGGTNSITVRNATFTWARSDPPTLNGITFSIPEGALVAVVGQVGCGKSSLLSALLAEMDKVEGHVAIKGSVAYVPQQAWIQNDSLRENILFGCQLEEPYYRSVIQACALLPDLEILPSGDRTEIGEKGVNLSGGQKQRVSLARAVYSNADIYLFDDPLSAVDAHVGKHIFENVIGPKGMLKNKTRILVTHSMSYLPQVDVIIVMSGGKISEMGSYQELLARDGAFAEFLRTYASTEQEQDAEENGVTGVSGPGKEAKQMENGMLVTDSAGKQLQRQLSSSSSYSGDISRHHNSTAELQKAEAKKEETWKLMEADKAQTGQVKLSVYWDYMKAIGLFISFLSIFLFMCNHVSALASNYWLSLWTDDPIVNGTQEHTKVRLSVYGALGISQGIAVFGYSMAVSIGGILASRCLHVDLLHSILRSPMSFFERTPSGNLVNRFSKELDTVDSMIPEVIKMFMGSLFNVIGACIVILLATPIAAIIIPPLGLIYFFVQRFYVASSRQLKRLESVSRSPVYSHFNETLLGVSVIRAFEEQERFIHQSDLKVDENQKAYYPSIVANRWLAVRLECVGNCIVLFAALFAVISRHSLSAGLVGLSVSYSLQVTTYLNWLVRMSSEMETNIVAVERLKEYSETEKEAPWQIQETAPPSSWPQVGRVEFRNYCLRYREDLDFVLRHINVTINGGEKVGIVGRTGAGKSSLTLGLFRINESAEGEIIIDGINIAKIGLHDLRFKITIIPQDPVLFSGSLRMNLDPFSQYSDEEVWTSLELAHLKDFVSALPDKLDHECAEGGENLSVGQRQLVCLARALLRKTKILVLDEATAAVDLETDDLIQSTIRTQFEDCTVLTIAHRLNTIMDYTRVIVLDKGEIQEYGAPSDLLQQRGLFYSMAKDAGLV

[5] = target: T2, ATP-dependent translocase ABCB1; experiment: Inhibition of MDR1 in human primary mesothelioma stem cells assessed as increase in doxorubicin-induced reduction in cell viability at 10 nM after 24 hrs by LDH release assay; conditions: 0.01 µM
Homo sapiens [6] = species: Homo sapiens; experiment: Induction of intracellular doxorubicin accumulation in human differentiated primary glioblastoma cells at 10 to 10000 nM after 3 hrs by spectrofluorimetric analysis; type: functional, cell-based
Method in brief: (§2)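 Differentiated or stem cells from primary glioblastoma or mesothelioma of 3 patients (stem cells used within passage 6). Incubated 3 h with 5 µM doxorubicin, alone or with compound (DMSO 1% v/v). Washed, lysed in ethanol/0.3 N HCl, doxorubicin fluorescence read at ex 475/em 553 nm and expressed as nmol/mg cell protein via calibration curve. Duplicates, n=3, mean ± SEM.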

Homo sapiens [7] = species: Homo sapiens; experiment: Potentiation of doxorubicin-induced cytotoxicity in human differentiated primary glioblastoma cells assessed as increase in doxorubicin-induced reduction in cell viability at 10 nM after 72 hrs by ATPlite luminescence assay; type: functional, cell-based
Method in brief: (§3)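 Primary glioblastoma or mesothelioma differentiated and stem cells incubated 72 h with medium, 5 µM doxorubicin, 10 nM compound or 1 µM elacridar, alone or combined (DMSO 1% v/v). Viability by ATPlite luminescence as % of untreated RLU. Quadruplicates, n=3, mean ± SEM, one-way ANOVA.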

Homo sapiens [8] = species: Homo sapiens; experiment: Potentiation of doxorubicin-induced cytotoxicity in human differentiated primary mesothelioma cells assessed as increase in doxorubicin-induced reduction in cell viability at 10 nM after 72 hrs by ATPlite luminescence assay; type: functional, cell-based; method in brief: as §3
[9] = target: T2, ATP-dependent translocase ABCB1; experiment: Inhibition of MDR1 in human primary glioblastoma stem cells assessed as increase in doxorubicin-induced reduction in cell viability at 10 nM after 72 hrs by ATPlite luminescence assay; conditions: 0.01 µM; method in brief: as §3
Homo sapiens [10] = species: Homo sapiens; experiment: Induction of doxorubicin accumulation in P-gp knocked out human primary glioblastoma stem cells co-expressing CRISPR-Cas at 10 nM after 3 hrs by spectrofluorimetric analysis; type: functional
Method in brief: (§4)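 Patient-derived glioblastoma (line 4, patient #2) or mesothelioma (line 5, patient #1) stem cells, untreated, scrambled CRISPR-Cas or P-gp CRISPR-Cas knockout. Incubated 3 h with 5 µM doxorubicin. Cells lysed in ethanol/0.3 N HCl and doxorubicin read fluorimetrically at ex 475/em 553 nm, converted to nmol/mg protein by calibration. Duplicates, n=3, mean ± SEM, one-way ANOVA.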

Homo sapiens [11] = species: Homo sapiens; experiment: Induction of intracellular doxorubicin accumulation in human differentiated primary mesothelioma stem cells at 10 to 10000 nM after 3 hrs by spectrofluorimetric analysis; type: functional, cell-based; method in brief: as §2
[12] = target: T2, ATP-dependent translocase ABCB1; experiment: Inhibition of MDR1 in human primary mesothelioma stem cells assessed as increase in intracellular doxorubicin accumulation at 10 to 10000 nM after 3 hrs by spectrofluorimetric analysis; type: cell-based; method in brief: as §2
[13] = Cytotoxicity against human MSC at 10 nM after 24 hrs by LDH release assay; conditions: 0.01 µM
[14] = target: T2, ATP-dependent translocase ABCB1; experiment: Inhibition of MDR1 in human GSC assessed as increase in doxorubicin-induced cell toxicity at 10 nM after 24 hrs by LDH release assay; conditions: 0.01 µM
[15] = target: T2, ATP-dependent translocase ABCB1; experiment: Inhibition of MDR1 in human primary mesothelioma stem cells assessed as increase in doxorubicin-induced reduction in cell viability at 10 nM after 72 hrs by ATPlite luminescence assay; conditions: 0.01 µM; method in brief: as §3
Homo sapiens [16] = species: Homo sapiens; experiment: Potentiation of doxorubicin-induced cytotoxicity in human differentiated primary glioblastoma cells assessed as increase in doxorubicin-induced reduction in cell viability at 10 nM after 24 hrs by LDH release assay; type: functional, cell-based
[17] = target: T2, ATP-dependent translocase ABCB1; experiment: Inhibition of MDR1 in human primary glioblastoma stem cells assessed as increase in doxorubicin-induced reduction in cell viability at 10 nM after 24 hrs by LDH release assay; conditions: 0.01 µM
[18] = target: T2, ATP-dependent translocase ABCB1; experiment: Inhibition of MDR1 in human MSC assessed as increase in doxorubicin-induced cell toxicity at 10 nM after 24 hrs by LDH release assay; conditions: 0.01 µM
Homo sapiens [19] = species: Homo sapiens; experiment: Potentiation of doxorubicin-induced cytotoxicity in human differentiated primary mesothelioma cells assessed as increase in doxorubicin-induced reduction in cell viability at 10 nM after 24 hrs by LDH release assay; type: functional, cell-based
[20] = target: T2, ATP-dependent translocase ABCB1; experiment: Inhibition of MDR1 in human primary glioblastoma stem cells assessed as increase in intracellular doxorubicin accumulation at 10 to 10000 nM after 3 hrs by spectrofluorimetric analysis; type: cell-based; method in brief: as §2
[21] = target: T2, ATP-dependent translocase ABCB1; experiment: Inhibition of MDR1 (unknown origin) expressed in MDCK1 cells assessed as potentiation of doxorubicin-induced decrease in cell proliferation at 1 uM administered alone on day 2 followed by drug addition day 3 along with doxorubicin addition by MTT assay; type: cell-based
Method in brief: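 MDCK-MDR1 cells, 10000/well. On day 2, compound alone at 10 nM, 100 nM or 1 µM. On day 3, medium replaced with compound alone or with 10 µM doxorubicin; 48 h assay. MTT 0.5 mg/mL for 3–4 h at 37 °C, formazan dissolved in DMSO/EtOH 1:1, absorbance read at 570/630 nm. Solvent 1% v/v DMSO. Mean ± SEM, two experiments in triplicate; one-way ANOVA.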

[22] = Cytotoxicity against human GSC at 10 nM after 24 hrs by LDH release assay; conditions: 0.01 µM
Homo sapiens [23] = species: Homo sapiens; experiment: Induction of doxorubicin accumulation in P-gp knocked out human primary mesothelioma stem cells co-expressing CRISPR-Cas at 10 nM after 3 hrs by spectrofluorimetric analysis; type: functional; method in brief: as §4

EC50 ([1]; mdck)	efflux ratio [2]	EC50 ([3]; read-out: EC50)	EC50 [4]	Structure (SMILES)	further results
Not Active	15	29500 nM	Not Active	COc1cc2c(cc1OC)CN(Cc1ccc(-c3ccc4[nH]c(=O)[nH]c4c3)cc1)CC2	
Not Active	4.2	19200 nM	Not Active	COc1cc2c(cc1OC)CN(Cc1ccc(-c3ccc4c(ccn4S(=O)(=O)c4ccccc4)c3)cc1)CC2	
Not Active	12	900 nM	Not Active	COc1cc2c(cc1OC)CN(Cc1ccc(-c3ccc4[nH]ncc4c3)cc1)CC2	
Not Active	9.3	1700 nM	Not Active	CCNC(=O)Nc1ccc(-c2ccc(CN3CCc4cc(OC)c(OC)cc4C3)cc2)cc1	
Not Active	17.6	1100 nM	Not Active	CCCNC(=O)Nc1ccc(-c2ccc(CN3CCc4cc(OC)c(OC)cc4C3)cc2)cc1	
	8.5	1200 nM	Not Active	COc1cc2c(cc1OC)CN(Cc1ccc(-c3ccc4c(c3)C(N3CCc5cc(OC)c(OC)cc5C3)C(=O)N4)cc1)CC2 (configuration not stated)	EC50 ([1]; read-out: EC50): 1800 nM
	1.3			COc1cc2c(cc1OC)CN(Cc1ccc(-c3ccc(O)cc3)cc1)CC2	
Not Active	15	870 nM	Not Active	COc1cc2c(cc1OC)CN(Cc1ccc(-c3ccc(NS(=O)(=O)c4ccccc4)cc3)cc1)CC2	
Not Active	12.8	3100 nM	Not Active	CNC(=O)Nc1ccc(-c2ccc(CN3CCc4cc(OC)c(OC)cc4C3)cc2)cc1	
Not Active	> 20	15.3 nM	Not Active	COc1cc2c(cc1OC)CN(Cc1ccc(-c3ccc(N(S(=O)(=O)c4ccccc4)S(=O)(=O)c4ccccc4)cc3)cc1)CC2	inhibition (INH) [5]: Active; Activity (Homo sapiens [6]): inactive; Activity (Homo sapiens [7]): inactive; Activity (Homo sapiens [8]): inactive; inhibition (INH) [9]: Active; Activity (Homo sapiens [10]): inactive; Activity (Homo sapiens [11]): inactive; inhibition (INH) [12]: Active; Activity [13]: Non-Toxic; inhibition (INH) [14]: Active; inhibition (INH) [15]: Active; Activity (Homo sapiens [16]): inactive; inhibition (INH) [17]: Active; inhibition (INH) [18]: Active; Activity (Homo sapiens [19]): inactive; inhibition (INH) [20]: Active; inhibition (INH) [21]: Active; Activity [22]: Non-Toxic; Activity (Homo sapiens [23]): inactive
Not Active	8.1	21400 nM	Not Active	COc1cc2c(cc1OC)CN(Cc1ccc(-c3ccc4c(c3)C(=O)C(=O)N4)cc1)CC2	
Not Active	> 20	980 nM	Not Active	COc1cc2c(cc1OC)CN(Cc1ccc(-c3ccc(NC(=O)Nc4ccccc4)cc3)cc1)CC2	
	12.8	320 nM	Not Active	CCCCNC(=O)Nc1ccc(-c2ccc(CN3CCc4cc(OC)c(OC)cc4C3)cc2)cc1	EC50 ([1]; read-out: EC50): 46000 nM
Not Active	3.6	1470 nM	Not Active	COc1cc2c(cc1OC)CN(Cc1ccc(-c3ccc4c(c3)CC(=O)N4)cc1)CC2	
Not Active	13.6	1520 nM	Not Active	COc1cc2c(cc1OC)CN(Cc1ccc(-c3ccc(NC(C)=O)cc3)cc1)CC2	
Not Active	1.9	21200 nM	Not Active	COc1cc2c(cc1OC)CN(Cc1ccc(-c3ccc4[nH]ccc4c3)cc1)CC2	
Not Active	5	5200 nM	Not Active	COc1cc2c(cc1OC)CN(Cc1ccc(-c3ccc(NS(C)(=O)=O)cc3)cc1)CC2	
Not Active	19.9		Not Active	COc1cc2c(cc1OC)CN(Cc1ccc(-c3ccc(NC(=O)c4ccccc4)cc3)cc1)CC2	EC50 ([3]; mdck): Not Active
Not Active	9.2	6930 nM	Not Active	COc1cc2c(cc1OC)CN(Cc1ccc(-c3ccc4[nH]cnc4c3)cc1)CC2	
